In data set [1] the test system is HT29 colon cancer cells. Briefly: MTT assay, HT29 cells. It is filed as cell-based, human. The settings on record: for IC50: read-out: IC50 (μM) HT29. The method in brief:
(§1)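 HT29, H1975, A549, MCF-7 and normal colon epithelial CCD841 cells were seeded at 5×10^5 cells/mL and grown 24 h. They were exposed to test compound at 0.5, 1.0, 2.0, 5.0 or 12.5 μM in DMEM for 24 h, then cultured a further 72 h. MTT (5 mg/mL solution) was added for 4 h at 37 °C and the formazan dissolved in DMSO. A490 was read. IC50 is given as mean ± s.d., n = 3.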

Data set [2] has as its system MCF-7 breast cancer cells. Briefly: MTT assay, MCF-7 cells. It is filed as cell-based. The settings on record: Homo sapiens, MCF7, 72 h, read-out: IC50 (μM) MCF-7. The method in brief: as §1
In data set [3] the test system is A549 lung cancer cells. Briefly: MTT assay, A549 cells. It is filed as cell-based. The settings on record: Homo sapiens, A549, 72 h, read-out: IC50 (μM) A549. In short, it runs like this:
as §1

Data set [4] relates to H1975 lung adenocarcinoma cells. Nature of the data set: MTT assay, H1975 cells. Type of data set: cell-based. The settings on record: Homo sapiens, NCI-H1975, 72 h, read-out: IC50 (μM) H1975. The method in brief:
as §1

Data set [5] can be described thus: Water solubility by UV method. Type of data set: physicochemical. The following applies: thermodynamic from solid. The method in brief:
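For a UV calibration curve, absorbance was measured at five concentrations of each compound in methanol/water (1:1, v/v). Excess solid compound was left standing in water for 2 h, then filtered. Absorbance of the filtrate was read and converted to concentration using the curve, giving water solubility.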

A short description of data set [6]: logP by UV method. It is filed as physicochemical.
Data set [7] has as its system malondialdehyde (MDA) in HT29 cells. Nature of the data set: Lipid peroxidation. Type of data set: cell-based, human. The settings on record: compared with CO. In short, it runs like this:
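HT29 cells were pretreated with or without ferrostatin-1 (1.0 μM) for 4 h. They were then exposed to test compound at 1.0 or 5.0 μM, with the parent reference at 5.0 μM. Lipid peroxidation was quantified as malondialdehyde with an MDA assay kit. Results are mean ± SD, n = 3.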

The subject of data set [8] is Bcl-2 in HT29 cells. Nature of the data set: Western blot, Bcl-2. It is filed as cell-based, human. The settings on record: 1.0 and 5.0 μM, Western blotting.
The test system of data set [9] is GPX4 in HT29 cells. Briefly: Western blot, GPX4. It is filed as cell-based, human. The settings on record: 1.0 or 5.0 μM, compared with CO. In short, it runs like this: (§2)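 HT29 cells were cultured for 4 h in medium containing test compound at 1.0 or 5.0 μM, with the parent reference at 5.0 μM. Lysis was in RIPA buffer with protease and phosphatase inhibitors, 30 min on ice. Protein was quantified by BCA, and equal amounts were run on SDS-PAGE and transferred to PVDF. Band levels were expressed relative to β-actin.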

In data set [10] the test system is cleaved-caspase 3 in HT29 cells. Nature of the data set: Western blot, cleaved-caspase 3. Type of data set: cell-based, human. The following applies: 1.0 and 5.0 μM, Western blotting. The method in brief: as §2
Data set [11] deals with HT29 cells. Briefly: Apoptosis assay, annexin V-FITC/PI flow cytometry. Type of data set: cell-based, human. The method in brief:
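HT29 cells were seeded at 2×10^4 cells per well and left overnight. They were treated with test compound at 1.0 or 5.0 μM (parent reference 5.0 μM) for 24 h, then kept another 72 h. Cells were harvested, washed in PBS and stained with annexin V-FITC/PI. Early plus late apoptotic cells were counted by flow cytometry. Results are mean ± SD of three separate assays.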

Data set [12] concerns H2AX in HT29 cells. Briefly: Western blot, H2AX. It is filed as cell-based, human. The following applies: Western blotting. In short, it runs like this:
as §2

The subject of data set [13] is ROS levels in HT29 cells. Briefly: Intracellular ROS detection with DCFH-DA probe. Type of data set: cell-based, human. The settings on record: 12 h, CO 5.0 μM, 8h 1.0 or 5.0 μM. The method in brief:
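HT29 cells (about 1×10^4 per well) were exposed to test compound at 1.0 or 5.0 μM for 12 h, with the parent reference at 5.0 μM. DCFH-DA (10 μM) was added for 30 min. DCF green fluorescence (λex 488 nm, λem 500–550 nm) was imaged by confocal microscopy. Results are mean ± SD of three separate assays.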

Data set [14] has as its system HT29, H1975, A549 and MCF-7 cancer cells. Nature of the data set: MTT assay, summary over the four cancer cell lines. It is filed as cell-based, human. The following applies: for IC50: Homo sapiens, read-out: IC50 against the four cancer cell lines. In short, it runs like this:
as §1

Data set [15] concerns GSH level in HT29 cells. Nature of the data set: GSH level assay. Type of data set: cell-based, human. The following applies: 24 h, 1.0 or 5.0 μM, compared with CO. The method in brief:
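HT29 cells were exposed for 24 h to test compound at 1.0 or 5.0 μM, with the parent reference at 5.0 μM. Cells were harvested and counted. Glutathione was measured with a QuantiChrome glutathione assay kit. Results are mean ± SD, n = 3.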

In data set [16] the test system is human normal colon epithelial cells (CCD841). Nature of the data set: MTT assay, normal CCD841 cells. Type of data set: cell-based. The method in brief: as §1
Data set [17] has as its system MMP of HT29 cells. Nature of the data set: Mitochondrial membrane potential with JC-1 dye. Type of data set: cell-based, human. The settings on record: 8h 5 μM.

Values after ≈ are worked out from the molar mass of the structure shown. Like-named read-outs stand apart in the source and are kept apart here.

With `CN(C)CCCNC(=O)c1cc2c3ccccc3n3c(=O)ccc(n1)c23` [8c, N-(3-(Dimethylamino)propyl)-6-oxo-6H-indolo[3,2,1-de][1,5]naphthyridine-2-carboxamide], the IC50 in data set [1] (Homo sapiens, HT-29, 72 h) was determined as 4.1 ± 0.3 µM; in data set [2], 4.6 ± 0.5 µM; in data set [3] it was 4.8 ± 0.4 µM; in [4] it was 7.7 ± 0.8 µM.
With `O=C(NCCNCCO)c1cc2c3ccccc3n3c(=O)ccc(n1)c23` [8d, N-(2-((2-Hydroxyethyl)amino)ethyl)-6-oxo-6H-indolo[3,2,1-de][1,5] naphthyridine-2-carboxamide], the 50% inhibitory concentration (IC50) was determined as 2.6 ± 0.2 µM in data set [1] (Homo sapiens, HT-29, 72 h) and 4.2 ± 0.3 µM in [3].
For `CCN(CC)CCNC(=O)c1cc2c3ccccc3n3c(=O)ccc(n1)c23` [8a, N-(2-(Diethylamino)ethyl)-6-oxo-6H-indolo[3,2,1-de][1,5]naphthyridine-2-carboxamide], the IC50 in [1] (Homo sapiens, HT-29, 72 h) stood at 2.2 ± 0.3 µM; in data set [2], 4.7 ± 0.4 µM; in [3], 3.8 ± 0.5 µM.
As to `CCN(CC)CCCC(C)NC(=O)c1cc2c3ccccc3n3c(=O)ccc(n1)c23` (stereo not drawn) [8k, N-(5-(Diethylamino)pentan-2-yl)-6-oxo-6H-indolo[3,2,1-de][1,5]naphthyridine-2-carboxamide], the IC50 in [1] (Homo sapiens, HT-29, 72 h) amounted to 4.3 ± 0.5 µM; in [2] it was 3.8 ± 0.3 µM; in data set [4], 5.5 ± 0.7 µM.
As to `COc1cccc2c1C(=O)c1c(O)c3c(c(O)c1C2=O)C[C@@](O)(C(=O)CO)C[C@@H]3O[C@H]1C[C@H](N)[C@H](O)[C@H](C)O1` [ADM, reference compound], in data set [1] (HT29 cells, MTT, incubated for 72 h, mean ± s.d., n = 3), the IC50 was determined as 2.6 ± 0.4 µM.
Consider `NC1CCC(NC(=O)c2cc3c4ccccc4n4c(=O)ccc(n2)c34)CC1` (stereo not drawn) [8j, N-(4-Aminocyclohexyl)-6-oxo-6H-indolo[3,2,1-de][1,5]naphthyridine-2-carboxamide], for which the IC50 was 5.9 ± 0.5 µM in [2] and 3.5 ± 0.4 µM in data set [3].
Consider `O=C(NCCN1CCCCC1)c1cc2c3ccccc3n3c(=O)ccc(n1)c23` [8f, 6-Oxo-N-(2-(piperidin-1-yl)ethyl)-6H-indolo[3,2,1-de][1,5]naphthyridine-2-carboxamide], for which the IC50 is 1.7 ± 0.3 µM in data set [1] (Homo sapiens, HT-29, 72 h); 2.4 ± 0.2 µM in data set [2]; 2 ± 0.1 µM in [3]; 1.6 ± 0.1 µM in [4]. In data set [5], this compound gave a solubility at 2 h of 41.3 ± 4.5 µg/mL (≈ 110 µM). The compound further displayed a logP in [6] of 2.17.
Take `O=C(NCCN1CCCC1)c1cc2c3ccccc3n3c(=O)ccc(n1)c23` [8e, 6-Oxo-N-(2-(pyrrolidin-1-yl)ethyl)-6H-indolo[3,2,1-de][1,5]naphthyridine-2-carboxamide]: the results for the IC50 in data set [2] and in data set [3] were 4.5 ± 0.6 µM and 2.1 ± 0.3 µM, respectively.
On to `CN1CCN(C2CCN(c3ccc(NC(=O)c4cc5c6ccccc6n6c(=O)ccc(n4)c56)cc3)CC2)CC1` [8l, N-(4-(4-(4-Methylpiperazin-1-yl)piperidin-1-yl)phenyl)-6-oxo-6H-indolo[3,2,1-de][1,5]naphthyridine-2-carboxamide], for which the IC50 was over 10 µM in data set [1] (Homo sapiens, HT-29, 72 h); over 10 µM in [2]; over 10 µM in data set [3]; over 10 µM in data set [4].
As for `CN(C)CCNC(=O)c1cc2c3ccccc3n3c(=O)ccc(n1)c23` [8b, N-(2-(Dimethylamino)ethyl)-6-oxo-6H-indolo[3,2,1-de][1,5]naphthyridine-2-carboxamide], the IC50 in data set [1] (Homo sapiens, HT-29, 72 h) amounted to 2.9 ± 0.4 µM; in data set [2], 3.8 ± 0.3 µM; in [3], 3.2 ± 0.2 µM; in data set [4] it was 7.5 ± 0.6 µM.
On to `CN1CCC(NC(=O)c2cc3c4ccccc4n4c(=O)ccc(n2)c34)CC1` [8i, N-(1-Methylpiperidin-4-yl)-6-oxo-6H-indolo[3,2,1-de][1,5]naphthyridine-2-carboxamide], for which the IC50 in data set [1] (Homo sapiens, HT-29, 72 h) stood at 2.3 ± 0.3 µM; in [2] it was 4.6 ± 0.5 µM; in [3], 3.4 ± 0.3 µM; in data set [4], 3 ± 0.4 µM. This compound also came in with a solubility at 2 h in data set [5] of 60.4 ± 5.4 µg/mL (≈ 168 µM). In addition, the logP in [6] was 1.38.
Regarding `CN1CCN(CCNC(=O)c2cc3c4ccccc4n4c(=O)ccc(n2)c34)CC1` [8h, N-(2-(4-Methylpiperazin-1-yl)ethyl)-6-oxo-6H-indolo[3,2,1-de][1,5] naphthyridine-2-carboxamide], the “level of malondialdehyde (MDA), lipid peroxidation” value in data set [7] is reported as “increased the level of malondialdehyde”. Besides, the “fold lower IC50 than CO against HT29 cells” value in [1] (HT29 cells, vs CO) is 8.6 fold. Also, the IC50 in [1] (Homo sapiens, HT-29, 72 h) was 1 ± 0.1 µM; in data set [2] it was 1.7 ± 0.2 µM; in [3], 1.3 ± 0.1 µM; in data set [14], 1 to 1.9 µM; in data set [4], 1.9 ± 0.3 µM; in data set [16] (Homo sapiens, CCD-841, read-out: IC50 in normal cell line CCD841) it was 17.1 ± 2.5 µM. Moreover, the Bcl-2 expression result in [8] is “reduced the expression of antiapoptotic Bcl-2 protein in a dose-dependent manner”. The GPX4 expression entry in data set [9] is “markedly reduced”. For the same compound, the “cleaved-caspase 3 level” value in data set [10] is listed as “remarkably led to cleavage of caspase-3”. Besides, the “percentage of apoptotic cells (early + late)” value is on record as 31.55% in [11] (1.0 μM) and 45.14% in data set [11] (5.0 μM). In data set [5], this compound registered a solubility at 2 h of 70.5 ± 3.6 µg/mL (≈ 181 µM). In addition, the “increase of H2AX expression” value in data set [12] (1.0 μM) is recorded as 2.4 fold; in data set [12] (5.0 μM) it was 3.2 fold. In addition, in [13], the “intracellular ROS level (DCFH-DA fluorescence)” value is recorded as “Intense green fluorescence”. The “fold higher cytotoxicity than CO against the four cancer cells” value in data set [14] (vs CO, four cancer cell lines) was 5–9 fold. Also, the GSH level entry in data set [15] is listed as “markedly reduced”. This compound yielded a logP in data set [6] of 1.19. For the same compound, the “fold less cytotoxicity in CCD841 than in HT29 cells” value in data set [16] (IC50 CCD841 vs IC50 HT29) is 17 fold. Moreover, the “MMP (JC-1 red/green fluorescence)” value in data set [17] was “intracellular red fluorescence almost disappeared”.
In the case of `O=c1ccc2nccc3c4ccccc4n1c23` [CO, Canthin-6-one, reference compound], the IC50 is 8.6 ± 0.7 µM in [1] (Homo sapiens, HT-29, 72 h); 8.9 ± 0.9 µM in data set [2]; 7.6 ± 0.6 µM in [3]; 7.6 to 10.7 µM in [14]; 10.7 ± 1.2 µM in data set [4]. Also, the “percentage of apoptotic cells (early + late)” value in data set [11] (5.0 μM) came to 22.68%. Also, in [5], the concentration in solution (solubility at 2 h) came to 16.1 ± 1 µg/mL (≈ 73.1 µM). Also, in data set [12] (5.0 μM), the “increase of H2AX expression” value is recorded as “approximately 1.3 fold”. The “intracellular ROS level (DCFH-DA fluorescence)” value in data set [13] is listed as “weak fluorescence signal”. In data set [6], the logP came out at 1.87.

(Values after paper PMC10468838 (ACS Omega, 2023).)
